From ChEMBL document CHEMBL1123307, “Peptides as receptor selectivity modulators of opiate pharmacophores” (J Med Chem, 1986) come the findings set out here.

For orientation: Ki means a dissociation constant, usually derived from enzyme kinetics or from competition with a known ligand. Higher therefore signals a looser hold on the target.

Where a name gives a salt, the structure may show the parent alone. Residues, ends and D or L forms follow the SMILES beside them. *: point of attachment. X2 = O=C(N/N=C1/CC[C@@]2(O)[C@H]3Cc4ccc(O)c5c4[C@@]2(CCN3CC2CC2)[C@H]1O5)*; X1 = CN1CC[C@]23c4c5ccc(O)c4O[C@H]2/C(=N\NC(=O)*)CC[C@@]3(O)[C@H]1C5

Test [1] deals with Mu-type opioid receptor (Cavia porcellus, UniProt P97266). Description: Binding affinity against Opioid receptor mu 1 of guinea pig brain membranes using 0.5 nM of [3H]naloxone as radioligand. A digest of the protocol:
(§1)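 Incubations in 50 mM Tris buffer, pH 7.4, with 100 mM NaCl and bacitracin (50 μg/mL).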

The target of test [2] is Kappa-type opioid receptor (Cavia porcellus, UniProt P41144). Briefly: Binding affinity against Opioid receptor kappa 1 of guinea pig brain membranes using 1 nM of (-)-[3H]ethylketazocine as radioligand. The gist of the method: as §1
Kappa-type opioid receptor, sequence (P41144 whole entry): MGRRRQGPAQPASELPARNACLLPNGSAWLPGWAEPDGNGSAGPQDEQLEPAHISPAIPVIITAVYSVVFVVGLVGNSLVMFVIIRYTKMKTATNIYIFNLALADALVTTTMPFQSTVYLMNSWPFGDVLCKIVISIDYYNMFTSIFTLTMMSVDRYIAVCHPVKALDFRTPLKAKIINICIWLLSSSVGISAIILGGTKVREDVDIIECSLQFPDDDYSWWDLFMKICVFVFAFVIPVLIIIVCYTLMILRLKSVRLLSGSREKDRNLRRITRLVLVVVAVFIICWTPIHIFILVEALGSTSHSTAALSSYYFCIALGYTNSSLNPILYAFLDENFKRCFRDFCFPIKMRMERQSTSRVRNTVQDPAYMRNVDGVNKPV

Mu-type opioid receptor, sequence (P97266 whole entry): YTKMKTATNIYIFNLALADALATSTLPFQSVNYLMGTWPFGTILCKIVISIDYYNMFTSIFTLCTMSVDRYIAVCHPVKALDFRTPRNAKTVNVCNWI

Consider `CC(C)CC(NC(=O)C(Cc1ccccc1)NC(=O)N/N=C1/CC[C@@]2(O)C3Cc4ccc(O)c5c4C2(CCN3C)[C@H]1O5)C(=O)O` (some centres undefined), for which the Ki in test [1] was found to be 14.8 nM; in test [2], 96 nM.
In the same order, the values of `CC(C)CC(NC(=O)C(Cc1ccccc1)NC(=O)N/N=C1/CC[C@@]2(O)C3Cc4ccc(O)c5c4C2(CCN3CC2CC2)[C@H]1O5)C(=O)O` (some centres undefined) are 0.76 nM and 2.8 nM.
Taken in the same sequence, the figures for `CC[C@H](C)[C@H](NC(=O)[C@H](CCCNC(=N)N)NC(=O)[C@H](CCCNC(=N)N)NC(=O)[C@H](CC(C)C)NC(=O)[C@H](Cc1ccccc1)NC(=O)CNC(=O)CNC(=O)[C@@H](N)Cc1ccc(O)cc1)C(=O)OC` were 340 nM and 40 nM.
Taken in the same sequence, the figures for `CC[C@H](C)[C@H](NC(=O)[C@H](CCCN=C(N)N)NC(=O)[C@H](CCCN=C(N)N)NC(=O)[C@H](CC(C)C)NC(=O)[C@H](Cc1ccccc1)NC(=O)N/N=C1/CC[C@@]2(O)[C@H]3Cc4ccc(O)c5c4[C@@]2(CCN3C)[C@H]1O5)C(=O)OC` (X1-FLRRI-OMe) were 15.5 nM and 9.8 nM.
Take `CC[C@H](C)[C@H](NC(=O)[C@H](CCCN=C(N)N)NC(=O)[C@H](CCCN=C(N)N)NC(=O)[C@H](CC(C)C)NC(=O)[C@H](Cc1ccccc1)NC(=O)N/N=C1/CC[C@@]2(O)[C@H]3Cc4ccc(O)c5c4[C@@]2(CCN3CC2CC2)[C@H]1O5)C(=O)OC` (X2-FLRRI-OMe): the Ki in test [1] is 2.3 nM; in test [2], 2.2 nM.
With `NC(=O)N/N=C1/CC[C@@]2(O)C3Cc4ccc(O)c5c4C2(CCN3CC2CC2)[C@H]1O5` (some centres undefined) [NALTREXONE SEMICARBAZONE], the inhibition constant (Ki) turned out to be 0.48 nM in test [1] and 2.6 nM in test [2].
For `CN1CCC23c4c5ccc(O)c4O[C@H]2/C(=N\NC(N)=O)CC[C@@]3(O)C1C5` (some centres undefined) [OXYMORPHONE SEMICARBAZONE HYDROCHLORIDE], the inhibition constant (Ki) was 14.5 nM in test [1] and 179 nM in test [2].
